Test [1] in a line: Noncompetitive inhibition of yeast glyoxalase 1 assessed as inhibition of product formation by double reciprocal plot method. Also on record: species or system Saccharomyces cerevisiae. The essentials:
(§1)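 Yeast glyoxalase I, diluted to 20 µg/ml in 30% glycerin with 0.1% BSA. Assays ran at 30 °C in 0.05 M phosphate buffer, pH 6.6. Methylglyoxal, reduced glutathione, inhibitor and buffer were preincubated 3 min to form the hemimercaptal, then enzyme was added. Product formation was followed at 240 nm.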

The subject of test [2] is Saccharomyces cerevisiae. Briefly: Synergistic binding affinity to active site of yeast glyoxalase 1 using hemimercaptal as substrate at 0.1 to 0.3 mM in presence of free glutathione. The essentials: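 Yonetani–Thorell analysis with yeast glyoxalase I at 30 °C, pH 6.6 phosphate, read at 240 nm. Reciprocal velocity was plotted against inhibitor concentration at fixed hemimercaptal substrate and fixed free glutathione levels of 0.1, 2.0 or 5.0 mM.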

For test [3], the system named is Saccharomyces cerevisiae. Description: Binding affinity to active site of yeast glyoxalase 1 using hemimercaptal as substrate at 0.005 to 0.015 mM in presence of free glutathione.
For test [4], the system named is Saccharomyces cerevisiae. Description: Competitive inhibition of yeast glyoxalase 1 assessed as inhibition of product formation by double reciprocal plot method. The essentials: as §1
The test system of test [5] is Saccharomyces cerevisiae. Briefly: Activity of yeast glyoxalase 1. The essentials:
as §1

A short description of test [6]: Binding affinity to yeast glyoxalase 1 assessed as inhibition of product formation by double reciprocal plot method. Also on record: species or system Saccharomyces cerevisiae. The essentials:
as §1

The species named for a further test is Mus musculus. Briefly: Activity of mouse liver glyoxalase.
The nature of test [7]: Ratio of Km for yeast glyoxalase 1 to Km for mouse liver glyoxalase.

Here are results for 12 compounds from ChEMBL document CHEMBL3272127, “Synthesis and kinetic evaluation of S- and N-substituted cysteinylglycines as inhibitors of glyoxalase I” (J Med Chem, 1977).

A word on the Ki: it is a measure of affinity in units of concentration, obtained from inhibition or displacement. One may read the Km as the substrate concentration at which the rate is half of its maximum. By Kd is commonly meant the equilibrium constant for the complex coming apart.

Activity calls are given as the source filed them. No cut-off for these calls is given here. Square brackets hold non-standard residues; d marks the D form. Peptide text beside a SMILES is read from it. * marks the point of attachment. Bn = c1ccc(C*)cc1; GABA = NCCCC(=O)O; βAla = NCCC(=O)O

Regarding `N[C@@H](CSCc1ccc(Br)cc1)C(=O)NCC(=O)O`, in test [1] (read-out: Ki), the Ki stood at 580 µM.
Same read-out and setting: with `O=C(O)CCC(=O)N[C@@H](CSCc1ccccc1)C(=O)NCC(=O)O` the figure was 4500 µM; with `NCCC(=O)N[C@@H](CSCc1ccccc1)C(=O)NCC(=O)O` (H-[βAla]-Cys(Bn)-Gly-OH), 5300 µM.
For the compound `O=C(O)CCCC(=O)N[C@@H](CSCc1ccc(Br)cc1)C(=O)NCC(=O)O`, in test [1] (read-out: Ki), the inhibitory constant (Ki) stood at 320 µM. In addition, in the test on Saccharomyces cerevisiae [2], the result was Active.
Consider `N[C@@H](CCC(=O)N[C@@H](CSCc1ccc(Br)cc1)C(=O)NCC(=O)O)C(=O)O`, for which the outcome in the test on Saccharomyces cerevisiae [3] was Active. Moreover, the inhibition result in the test with Saccharomyces cerevisiae [4] is “Active”.
In the case of `CC(=O)C(O)SC[C@H](NC(=O)CC[C@H](N)C(=O)O)C(=O)NCC(=O)O` (stereo partly drawn), the Km was found to be 500 µM in the test on Saccharomyces cerevisiae [5] and 57 µM in the test filed under Mus musculus. Further, the Kd in test [6] worked out at 3100 µM. Further, in test [7], the Ratio came out at 10. The inhibition entry in the test on Saccharomyces cerevisiae [4] was “Active”.
Regarding `O=C(O)CCC(=O)N[C@@H](CSCc1ccc(Br)cc1)C(=O)NCC(=O)O`, the Ki in test [1] (read-out: Ki) is 400 µM.
The same measure, in the same setting: with `NCCCC(=O)N[C@@H](CSCc1ccc(Br)cc1)C(=O)NCC(=O)O` the figure was 1200 µM; with `O=C(O)CCCC(=O)N[C@@H](CSCc1ccccc1)C(=O)NCC(=O)O`, 3000 µM.
For the compound `NCCCC(=O)N[C@@H](CSCc1ccccc1)C(=O)NCC(=O)O` (H-[GABA]-Cys(Bn)-Gly-OH), the Ki in test [1] (read-out: Ki) is 4100 µM.
On to `N[C@@H](CSCc1ccccc1)C(=O)NCC(=O)O`, for which the Ki entry in test [1] is “Not Active”.
With `NCCC(=O)N[C@@H](CSCc1ccc(Br)cc1)C(=O)NCC(=O)O`, in test [1] (read-out: Ki), the Ki is 1500 µM.
